From ChEMBL document CHEMBL1124545, “Tricyclic compounds as selective muscarinic receptor antagonists. 3. Structure-selectivity relationships in a series of cardioselective (M2) antimuscarinics” (J Med Chem, 1989)

Experiments:
[1] = biological target: T1, Muscarinic acetylcholine receptor M2 (Rattus norvegicus, UniProt P10980); assay: Binding affinity to the rat cardiac muscarinic acetylcholine receptor M2 using 0.3 nM [3H]N-methylscopolamine as radioligand
T1 sequence (P10980 whole entry): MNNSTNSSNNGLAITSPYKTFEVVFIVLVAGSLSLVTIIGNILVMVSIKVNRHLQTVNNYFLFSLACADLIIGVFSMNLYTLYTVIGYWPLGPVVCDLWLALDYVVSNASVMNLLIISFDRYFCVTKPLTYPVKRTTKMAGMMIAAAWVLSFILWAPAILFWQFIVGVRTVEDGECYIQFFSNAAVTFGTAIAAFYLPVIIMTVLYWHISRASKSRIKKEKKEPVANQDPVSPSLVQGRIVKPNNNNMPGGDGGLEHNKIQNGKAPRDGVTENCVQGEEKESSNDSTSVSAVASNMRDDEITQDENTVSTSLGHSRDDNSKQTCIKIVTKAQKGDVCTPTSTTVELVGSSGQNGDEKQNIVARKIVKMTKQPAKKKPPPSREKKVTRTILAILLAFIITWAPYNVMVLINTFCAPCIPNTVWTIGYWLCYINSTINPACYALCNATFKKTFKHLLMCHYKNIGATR
In short: (§1)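 Competition against 0.3 nM [3H]NMS in rat total heart homogenate (1:300 in 100 mM NaCl, 10 mM MgCl2, 20 mM HEPES, pH 7.4, cheesecloth-filtered). 1 mL homogenate incubated 45 min at 30 °C with a range of cold ligand concentrations. Pellets obtained by centrifugation, washed twice with saline, solubilized and counted. Nonspecific binding taken with 1 µM racemic QNB. Quadruplicate assays.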

[2] = biological target: T2, Muscarinic acetylcholine receptor M3 (Rattus norvegicus, UniProt P08483); assay: Binding affinity for glandular muscarinic acetylcholine receptor M3 in rat assayed using 0.3 nM [3H]N-methylscopolamine as radioligand
In short: (§2)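 1 mL homogenate incubated 45 min at 30 °C with 0.3 nM [3H]NMS plus varying unlabeled compound. Bound ligand separated by centrifugation, saline-washed pellet scintillation counted. Nonspecific binding defined with 1 µM racemic QNB. Run in quadruplicate.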

[3] = biological target: Muscarinic receptor M2 and M3 (Rattus norvegicus) (UniProt P08483+P10980); assay: Selectivity ratio for glandular muscarinic receptor 3 and cardiac muscarinic receptor 2 in rat
[4] = biological target: T2, Muscarinic acetylcholine receptor M3; assay: Binding affinity of compound for glandular Muscarinic acetylcholine receptor M3 in rat using 0.3 nM [3H]N-methylscopolamine as radioligand; in short: as §2
[5] = test system: Muscarinic acetylcholine receptors M2 & M3 (Rattus norvegicus); assay: Selectivity ratio for glandular muscarinic receptor 3 and cardiac muscarinic receptor 2 in rat
[6] = biological target: T1, Muscarinic acetylcholine receptor M2; assay: Binding affinity of compound for cardiac Muscarinic acetylcholine receptor M2 in rat using 0.3 nM [3H]N-methylscopolamine as radioligand; in short: as §1

T2 sequence (P08483 whole entry): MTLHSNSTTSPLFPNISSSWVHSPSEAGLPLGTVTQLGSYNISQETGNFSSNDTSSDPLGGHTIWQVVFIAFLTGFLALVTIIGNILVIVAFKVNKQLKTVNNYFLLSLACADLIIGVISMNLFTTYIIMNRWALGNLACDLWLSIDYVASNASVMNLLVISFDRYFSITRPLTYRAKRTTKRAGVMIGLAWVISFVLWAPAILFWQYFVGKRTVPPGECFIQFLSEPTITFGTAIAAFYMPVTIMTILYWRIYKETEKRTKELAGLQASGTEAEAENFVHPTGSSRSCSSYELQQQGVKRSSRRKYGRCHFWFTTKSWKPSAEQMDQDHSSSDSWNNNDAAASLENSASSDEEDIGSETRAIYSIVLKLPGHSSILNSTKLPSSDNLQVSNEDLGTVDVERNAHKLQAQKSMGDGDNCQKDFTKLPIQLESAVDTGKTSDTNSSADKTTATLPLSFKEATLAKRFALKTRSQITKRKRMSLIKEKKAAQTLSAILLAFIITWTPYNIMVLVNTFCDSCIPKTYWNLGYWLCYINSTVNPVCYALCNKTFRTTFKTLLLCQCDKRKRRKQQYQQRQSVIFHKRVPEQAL
Sequence of Muscarinic receptor M2 and M3 (Rattus norvegicus) (P08483 whole entry, looked up, one chain of several): as the sequence (P08483 whole entry) above

IC50 [1] [µM]	IC50 [2] [µM]	Ratio [3]	IC50 [4] [µM]	Ratio [5]	IC50 [6] [µM]	Compound
0.15	2	13				CCN(CC)CC1CCCN1CC(=O)N1c2ccccc2C(=O)Nc2cccnc21 (centres undefined)
0.03	1	33.3				CCN(CC)CC1CCCCN1CC(=O)N1c2ccc(C)cc2C(=O)Nc2cccnc21 (centres undefined)
0.2	2	10				CCc1ccc2c(c1)C(=O)Nc1cccnc1N2C(=O)CN1CCCCC1CN(CC)CC (centres undefined)
0.07	2	28.5				CCN(CC)CC1CCCCN1CC(=O)N1c2cc(C)ccc2C(=O)Nc2cccnc21 (centres undefined)
1.5	6	4				CCCN(CCC)CC1CCCCN1CC(=O)N1c2ccccc2C(=O)Nc2cccnc21 (centres undefined)
0.1	4	40				CCN(CC)CC1CCCCN1CC(=O)N1c2ccc(Cl)cc2C(=O)Nc2cccnc21 (centres undefined)
2	15	7.5				CCN(CC)CC1CCCCCN1CC(=O)N1c2ccccc2C(=O)Nc2cccnc21 (centres undefined)
5	> 10	> 2				CCN(CC)CC1CCCCN1C(=O)N1c2ccccc2C(=O)Nc2cccnc21 (centres undefined)
0.04		37.5				CCN(CC)CC1CCCCN1CC(=O)N1c2cc(Cl)ccc2C(=O)Nc2cccnc21 (centres undefined)
0.14	1	7.1				CN(C)CC1CCCCN1CC(=O)N1c2ccccc2C(=O)Nc2cccnc21 (centres undefined)
0.06	0.2	3.3				CCN(CC)CCCC1CCCCN1CC(=O)N1c2ccccc2C(=O)Nc2cccnc21 (centres undefined)
0.12	1.5	12.5				CCN(C)CC1CCCCN1CC(=O)N1c2ccccc2C(=O)Nc2cccnc21 (centres undefined)
0.33	1	3				CCN(CC)CCC1CCCCN1CC(=O)N1c2ccccc2C(=O)Nc2cccnc21 (centres undefined)
0.22	0.6	2.7				CCN(CC)CC1CCCCN1CCC(=O)N1c2ccccc2C(=O)Nc2cccnc21 (centres undefined)
0.15	4	26.6				CCN(CC)CC1CCCCN1CC(=O)N1c2ccc(Br)cc2C(=O)Nc2cccnc21 (centres undefined)

The remaining lines, values behind:

Compound	IC50 [1] [µM]	IC50 [2] [µM]	Ratio [3]	IC50 [4] [µM]	Ratio [5]	IC50 [6] [µM]
CCNCC1CCCCN1CC(=O)N1c2ccccc2C(=O)Nc2cccnc21 (centres undefined)	0.6	3	5			
CCN(CC)CC1CCCCN1CC(=O)N1c2ccccc2C(=O)Nc2cccnc21 (stereo in doubt; 28) [OTENZEPAD]	0.4	10				
CCN(CC)CC1CCCN(CC(=O)N2c3ccccc3C(=O)Nc3cccnc32)C1 (centres undefined)	0.17	0.3	1.8			
CCN(CC)CC1CCCCN1CC(=O)N1c2ccccc2C(=O)Nc2cccnc21 (stereo in doubt; 28)			25			
CCCCN(C)CC1CCCCN1CC(=O)N1c2ccccc2C(=O)Nc2cccnc21 (centres undefined)	0.1	0.2	2			
CCN(CC)CC1CCCCN1CC(=O)N1c2ccccc2C(=O)Nc2cccnc21 (stereo in doubt; 10) [OTENZEPAD]		6				
CCN(CC)CC1CCCCN1CC(=O)N1c2ccccc2C(=O)Nc2cccnc21 (stereo in doubt; 10)			42.8			
O=C1Nc2cccnc2N(C(=O)CN2CCCCC2CN2CCCCC2)c2ccccc21 (centres undefined)				1.5	2.5	0.6
CCN(CC)CC1CCCCN1CC(=O)N1c2ccccc2C(=O)Nc2cccnc21 (stereo in doubt; 29)			120			
CN(CC1CCCCN1CC(=O)N1c2ccccc2C(=O)Nc2cccnc21)C1CCCCCC1 (centres undefined)	0.03	0.07	2.3			
CCN(CC)CC1CCCCN1CC(=O)N1c2ccccc2C(=O)Nc2cccnc21 (stereo in doubt; 29) [OTENZEPAD]	0.05	6				
O=C1Nc2cccnc2N(C(=O)CN2CCCCC2CN2CCCC2)c2ccccc21 (centres undefined)	0.56	1.5	2.7			
CN(CC1CCCCN1CC(=O)N1c2ccccc2C(=O)Nc2cccnc21)C1CCCCC1 (centres undefined)	0.06	0.15	2.5			
O=C1Nc2cccnc2N(C(=O)CN2CCCCC2CN2CCOCC2)c2ccccc21 (centres undefined)	> 1	4	< 4			
CCN(CC)CC1CCN(CC(=O)N2c3ccccc3C(=O)Nc3cccnc32)CC1	0.8	4	5			
